From ChEMBL document CHEMBL1144477, “Design, synthesis and cytotoxic properties of novel 1-[4-(2-alkylaminoethoxy)phenylcarbonyl]-3,5-bis(arylidene)-4-piperidones and related compounds” (Eur J Med Chem, 2007)

How the values were obtained:
[1] = tested on: SR; test: Cytotoxicity against human SR cells; assay type: cell-based
[2] = tested on: HCT-116; test: Cytotoxicity against human HCT116 cells; assay type: cell-based
[3] = Cytotoxicity against human HL60 (TB) cells; assay type: cell-based; conditions: HL-60
[4] = tested on: SW-620; test: Cytotoxicity against human SW620 cells; assay type: cell-based
[5] = tested on: HCT-15; test: Cytotoxicity against human HCT15 cells; assay type: cell-based
[6] = tested on: KM12; test: Cytotoxicity against human KM12 cells; assay type: cell-based
[7] = tested on: K562; test: Cytotoxicity against human K562 cells; assay type: cell-based
[8] = tested on: COLO 205; test: Cytotoxicity against human COLO205 cells; assay type: cell-based
[9] = tested on: HCC 2998; test: Cytotoxicity against human HCC2998 cells; assay type: cell-based
[10] = Cytotoxicity against human NCI49 cell lines; assay type: cell-based
[11] = Cytotoxicity against human RPMI8226 cells; assay type: cell-based; conditions: RPMI-8226
[12] = tested on: CCRF-CEM; test: Cytotoxicity against human CEM cells; assay type: cell-based
In short: (§1)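 Human Molt 4/C8 and CEM T-lymphocytes and murine L1210 cells were each exposed to at least three compound concentrations at 37 °C for 48 h. Growth inhibition was then measured, and IC50 values were derived from it.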

[13] = Cytotoxicity against human Molt4/C8 cells; assay type: cell-based; conditions: MOLT-4; in short: as §1
[14] = tested on: L1210; test: Cytotoxicity against […] mouse L1210 cells; assay type: cell-based; in short: as §1
[15] = tested on: HepG2; test: Induction of apoptosis in human HepG2 cells at 20 uM by TUNEL assay; assay type: functional
In short: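 HepG2 cells (ATCC) were kept in DMEM with 10% fetal calf serum and penicillin G/streptomycin/amphotericin B, at 37 °C in humidified 5% CO2. Cells on chambered slides were treated with the compound; controls had no addition or DMSO only. After 48 h, cells were fixed, permeabilized and TUNEL-stained (fluorescein). Labelled apoptotic cells were counted by fluorescence microscopy and reported as a percentage.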

| Structure (SMILES) | IC50 [1] [nM] | IC50 [2] [nM] | IC50 [3] [nM] | IC50 [4] [nM] | IC50 [5] [nM] | IC50 [6] [nM] | IC50 [7] [nM] | IC50 [8] [nM] | IC50 [9] [nM] | IC50 [10] [nM] | IC50 [11] [nM] | IC50 [12] [nM] | IC50 [13] [nM] | IC50 [14] [nM] | Activity [15] [%] |
| --- | --- | --- | --- | --- | --- | --- | --- | --- | --- | --- | --- | --- | --- | --- | --- |
| O=C1/C(=C/c2ccccc2)CNC/C1=C\c1ccccc1 | 209 | 182 | 363 | 575 | 631 | 794 | 490 | 1550 | 2000 | 1620 | 275 |  |  |  |  |
| CC[N+](C)(CC)CCOc1ccc(C(=O)N2C/C(=C\c3ccc([N+](=O)[O-])cc3)C(=O)/C(=C/c3ccc([N+](=O)[O-])cc3)C2)cc1 |  |  |  |  |  |  |  |  |  |  |  | 39300 | 40200 | 65000 |  |
| CC[N+](C)(CC)CCOc1ccc(C(=O)N2C/C(=C\c3ccccc3)C(=O)/C(=C/c3ccccc3)C2)cc1 | 38000 | > 50100 | > 50100 | 30200 | > 50100 | 43700 | 43700 | 20400 | 28200 | > 41700 | 17400 | 110000 | 124000 | 160000 |  |
| CC[N+](C)(CC)CCOc1ccc(C(=O)N2C/C(=C\c3ccc(Cl)cc3)C(=O)/C(=C/c3ccc(Cl)cc3)C2)cc1 |  |  |  |  |  |  |  |  |  |  |  | 71200 | 55800 | 729000 |  |
| O=C1/C(=C/c2ccccc2)CN(C(=O)c2ccccc2)C/C1=C\c1ccccc1 |  |  |  |  |  |  |  |  |  |  |  | 1640 | 1700 | 12000 |  |
| CC[N+](C)(CC)CCOc1ccc(C(=O)N2C/C(=C\c3ccc(C)cc3)C(=O)/C(=C/c3ccc(C)cc3)C2)cc1 | 22900 | 14100 | 11800 | 10500 | 9330 | 9330 | 1350 | 8910 | 6170 | 7760 | 1260 | 23700 | 12400 | 18700 |  |
| COc1ccc(C(=O)N2C/C(=C\c3ccccc3)C(=O)/C(=C/c3ccccc3)C2)cc1 |  |  |  |  |  |  |  |  |  |  |  | 5000 | 2390 | 37800 |  |
| Cc1ccc(/C=C2\CN(C(=O)c3ccc(OCCN4CCOCC4)cc3)C/C(=C\c3ccc(C)cc3)C2=O)cc1 | 245 | 2450 | 1100 | 1020 | 832 | 1120 | 275 | 1150 |  | < 708 | 115 | 1360 | 1720 | 21800 |  |
| O=C1/C(=C/c2ccc(Cl)cc2)CN(C(=O)c2ccc(OCCN3CCCCC3)cc2)C/C1=C\c1ccc(Cl)cc1 | 2290 | 47900 | 20400 | 3550 | 49000 | 19100 | 4370 | 15800 | 1580 | > 11500 | 759 | 9980 | 34000 | 103000 |  |
| CN(C)CCOc1ccc(C(=O)N2C/C(=C\c3ccc(Cl)cc3)C(=O)/C(=C/c3ccc(Cl)cc3)C2)cc1 | 126 | 6030 | 1410 | 209 | 295 | 1740 | 331 | 1700 | 263 | 1910 | 98 | 1090 | 1440 | 7180 |  |
| CCN(CC)CCOc1ccc(C(=O)N2C/C(=C\c3ccccc3)C(=O)/C(=C/c3ccccc3)C2)cc1 |  | < 10 |  | 1350 | 1170 | 1740 | 43 | 2630 |  | < 1380 | < 10 | 1650 | 1280 | 8230 |  |
| O=C1/C(=C/c2ccc([N+](=O)[O-])cc2)CN(C(=O)c2ccc(OCCN3CCOCC3)cc2)C/C1=C\c1ccc([N+](=O)[O-])cc1 |  |  |  |  |  |  |  |  |  |  |  | 379 | 343 | 6340 |  |
| O=C1/C(=C/c2ccccc2)CN(C(=O)c2ccc(OCCN3CCOCC3)cc2)C/C1=C\c1ccccc1 |  | 339 | 562 | 191 | 1450 | 129 | 158 | 22900 |  | > 2630 | 123 | 6840 | 8420 | 222000 |  |
| CCN(CC)CCOc1ccc(C(=O)N2C/C(=C\c3ccc(C)cc3)C(=O)/C(=C/c3ccc(C)cc3)C2)cc1 |  |  |  |  |  |  |  |  |  |  |  | 1330 | 1320 | 2280 |  |
| Cc1ccc(/C=C2\CN(C(=O)c3ccc(OCCN4CCCCC4)cc3)C/C(=C\c3ccc(C)cc3)C2=O)cc1 |  | 1580 | 933 | 339 | 1070 | 148 | 589 | 6920 |  | 1380 | 123 | 1140 | 910 | 5140 |  |
| CCN(CC)CCOc1ccc(C(=O)O)cc1 |  |  |  |  |  |  |  |  | 2000 |  |  | > 500000 | > 500000 | > 500000 |  |
| Cl.O=C1/C(=C/c2ccc(Cl)cc2)CN(C(=O)c2ccc(OCCN3CCOCC3)cc2)C/C1=C\c1ccc(Cl)cc1 |  | 7250 | 5500 | 1450 | 2190 | 2290 | 6760 |  | < 5 | < 562 | 132 | 8260 | 18800 | 81400 | 29.25 |
| CCN(CC)CCOc1ccc(C(=O)N2C/C(=C\c3ccc([N+](=O)[O-])cc3)C(=O)/C(=C/c3ccc([N+](=O)[O-])cc3)C2)cc1 |  |  |  |  |  |  |  |  |  |  |  | 340 | 310 | 3630 |  |
| CN(C)CCOc1ccc(C(=O)N2C/C(=C\c3ccc([N+](=O)[O-])cc3)C(=O)/C(=C/c3ccc([N+](=O)[O-])cc3)C2)cc1 |  |  |  |  |  |  |  |  |  |  |  | 319 | 314 | 5190 |  |
| O=C1/C(=C/c2ccc([N+](=O)[O-])cc2)CN(C(=O)c2ccc(OCCN3CCCCC3)cc2)C/C1=C\c1ccc([N+](=O)[O-])cc1 |  |  |  |  |  |  |  |  |  |  |  | 315 | 330 | 4740 |  |
| O=C1/C(=C/c2ccccc2)CN(C(=O)c2ccc(OCCN3CCCCC3)cc2)C/C1=C\c1ccccc1 |  |  |  |  |  |  |  |  |  |  |  | 1160 | 1480 | 8400 |  |
| CN(C)CCOc1ccc(C(=O)N2C/C(=C\c3ccccc3)C(=O)/C(=C/c3ccccc3)C2)cc1 |  |  |  |  |  |  |  |  |  |  |  | 1240 | 580 | 10200 |  |
| CCN(CC)CCOc1ccc(C(=O)N2C/C(=C\c3ccc(Cl)cc3)C(=O)/C(=C/c3ccc(Cl)cc3)C2)cc1 |  |  |  |  |  |  |  |  |  |  |  | 12300 | 18300 | 47300 |  |
| Cc1ccc(/C=C2\CN(C(=O)c3ccc(OCCN(C)C)cc3)C/C(=C\c3ccc(C)cc3)C2=O)cc1 | 479 | 1380 | 1320 | 562 | 912 | 776 | 1820 | 1020 | 229 | 1150 | 224 | 884 | 1390 | 7140 |  |
| O=c1[nH]cc(F)c(=O)[nH]1 [FLUOROURACIL] | 60300 | 2040 | 85100 | 18600 | 6610 | 7940 | 126000 | 3390 | 5750 | > 29500 | 3550 |  |  |  |  |
| N[C@@H](Cc1ccc(N(CCCl)CCCl)cc1)C(=O)O [MELPHALAN] | 1860 | 30200 | 2040 | 38900 |  | 43700 | 43700 | 66100 | 41700 | 26900 | 66100 |  |  |  |  |
